IEC-6 tox: cytotoxicity in IEC-6 intestinal epithelial cells, primary screen, cytotoxicity control for KLF5 inhibitor project, cell-based, luminescence; IEC-6 cytotoxicity, luminescence viability; inhibition, % at 5 µM; 0.78% of 290,000 active; AID 1825, 2009;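 further: 0% = plate median of test compound wells and 100% = cytotoxic reference compound wells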
Ba/F3 V617F tox: reduced viability of JAK2V617F-dependent Ba/F3 cells, primary screen, JAK2V617F inhibitor project, cell-based, Ba/F3 EpoR-JAK2V617F, luminescence; inhibition, % at 5.6 µM; ATP luminescence; AID 1446, 2008; 1.1% of 220,000 active;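 active means inhibition above the campaign mean plus 3 SD over all tested compounds, cut at about 24% in these data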;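 further: cytokine-independent growth of Ba/F3 cells driven by EpoR plus mutant JAK2; 0% = DMSO-treated cells and 100% = JAK inhibitor I control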
BaF3 parental: parental Ba/F3 cell viability inhibition, counter-screen for JAK2V617F inhibitor project, murine pro-B, CellTiter-Glo luminescence | CellTiter-Glo ATP luminescence | inhibition, % at 5.6 µM | 1.1% of 220,000 active;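 active means inhibition above a per-campaign cutoff, the mean inhibition of all tested compounds plus 3 SD, cut at about 27% in these data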;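 further: 0% = DMSO wells and 100% = JAK Inhibitor I control wells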
KLF5 inh: KLF5 expression inhibitors, primary screen, DLD-1 cells, luminescence; DLD-1 KLF5 promoter-luciferase reporter; inhibition, % at 5 µM; 0.23% of 290,000 active; AID 1700, 2009;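 active means inhibition above a per-plate limit of that plate's mean compound inhibition plus 3 SD, cut at about 60% in these data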;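 further: 0% = DMSO wells and 100% = LY294002 at 200 µM; higher means less KLF5 promoter-driven luciferase light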
bCat nuc transl: modulators of beta-catenin nuclear translocation, primary screen, imaging, HeLa cells, immunofluorescence, high-content; nuclear translocation activity, % at 5 µM; 0.3% of 190,000 active; AID 1665, 2009;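 active means nuclear translocation activity above 50% at 5 µM, with a well cell count of 50 or more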;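 further: per-cell ratio of nuclear to cytoplasmic median beta-catenin stain intensity; plate controls were DMSO negative control for no effect and GSK-3 inhibitor IX positive control for full effect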
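Test system: human HeLa cells, endogenous beta-catenin. Times: 24 h compound exposure, 37°C. Measured by: beta-catenin immunofluorescence imaging with DAPI.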
MT stabilize HCS: microtubule stabilizers in HeLa cells, primary screen, imaging, high-content imaging | % tubulin-high responders, % at 10 µM | HeLa tubulin immunostaining HCS, 24 h; share of cells brighter than vehicle mean+2SD | 0.83% of 200,000 active;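 active means plate Z-score above 3 for both tubulin-high and condensed-nucleus cell shares, with cell loss under 80%, at 10 µM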;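 further: anti alpha tubulin signal scored within the nucleus-defined area of each cell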
IEC-6 cytotox cf: cytotoxic compounds in IEC-6 epithelial cells, confirmation, cytotoxicity control, cell-based, luminescence. shares compounds with IEC-6 tox. IEC-6 rat intestinal epithelial viability. inhibition, % at 5 µM. 63% of 1,900 active;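 further: 0% = vehicle and 100% = reference cytotoxic drug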
Starred values were filed as active, the others as inactive; x = not tested or not shown. A selection: hits, their analogues and other compounds. The true share with any hit is near 2.1%. Unless noted, no stated cut-off is given here; in the data, active means inhibition above about 22%; inactive means the rest.

SMILES | IEC-6 tox | Ba/F3 V617F tox | BaF3 parental | KLF5 inh | bCat nuc transl | MT stabilize HCS | IEC-6 cytotox cf
Cc1nc2ccc(C(=O)N3c4ccccc4CC3C)cc2s1 (centres undefined) | 25.0* | 3.0 | 11.7 | -3.9 | 6.3 | 19.3* | 34.4*
COC(=O)c1cc(C(=O)c2c(C)cc3ccccn23)cc([N+](=O)[O-])c1 | 44.3* | x | x | 3.4 | x | x | 48.0*
O=C1NC(c2ccc(Br)cc2)Nc2ccccc21 (centres undefined) | 32.6* | x | x | 4.8 | x | x | 32.6*
Cc1ccccc1NS(=O)(=O)c1ccc(N2CCCC2=O)cc1 | 54.8* | 84.7* | 72.2* | 55.0 | 100.2* | 37.0* | 43.9*
CC(=O)Oc1ccc(C2C3=C(CC(C)(C)CC3=O)Nc3cc4c(cc32)OCCO4)cc1 (centres undefined) | 1.9 | 2.3 | 7.9 | -7.9 | 0.3 | 4.0 | x
CSc1nc(O)cc(=O)n1-c1ccc(F)cc1 | -0.3 | -0.5 | 1.5 | -6.3 | -1.8 | 6.6 | x
Cc1cc(C)cc(NS(=O)(=O)c2ccc3[nH]cc(C(=O)NCc4ccco4)c(=O)c3c2)c1 | 28.0* | 64.2* | 65.5* | -1.6 | x | 2.0 | 29.1*
CCCc1cc(=O)oc2cc(OCc3ccc(C(=O)O)cc3)ccc12 | 15.3 | x | x | -70.5 | x | x | x
Clc1ccc(-c2cn3nc4c(nc3n2)CCCC4)cc1 | 2.8 | -2.2 | 2.5 | -23.7 | 0.8 | 2.4 | x
COc1ccc(NS(=O)(=O)c2cc(-c3cnc(C4CC4)o3)ccc2C)cc1 | 80.7* | x | x | 40.6 | x | x | 73.8*
COc1ccccc1-c1c(C#N)c(N)nc2c1CCc1ccccc1-2 | 23.5* | 11.7 | 8.2 | 15.8 | x | 25.7 | 19.0
Cn1c(-c2ccc(F)cc2)cnc1NCc1ccccc1 | -2.7 | -0.4 | 3.6 | -18.4 | 0.6 | 8.5 | x
CCN1CCCC1CNC(=O)C1CCN(Cc2nc(-c3cccc(Br)c3)oc2C)CC1 (centres undefined) | 49.2* | 11.8 | 31.2* | 11.6 | -4.0 | 3.9 | 98.8*
CC(C)CC(=O)NCCCCc1ccccc1 | 22.0* | 3.4 | 5.7 | -36.1 | -2.5 | 1.5 | 6.2
CCS(=O)(=O)N1CCN(S(=O)(=O)c2ccc3c(c2)OCCO3)CC1 | -1.6 | x | x | 9.6 | x | x | x
COc1ccc(C(NC(=O)c2c(F)c(F)c(F)c(F)c2F)c2ccccc2)cc1 (centres undefined) | 26.9* | -3.5 | 1.3 | -6.8 | -2.3 | 4.7 | 10.7
COc1cccc(C2CC(=O)Nc3cc(OC)c(OC)cc32)c1 (centres undefined) | -13.9 | x | x | -22.3 | x | x | x
O=C(N/N=C/c1c[nH]c2ccccc12)c1[nH]c2ccc(Br)cc2c1-c1ccccc1 | 81.9* | 76.2* | 68.4* | 43.7 | 8.0 | 7.9 | 63.1*
O=C1C2C3C=CC(C4CC34)C2C(=O)N1Cc1ccco1 (centres undefined) | -3.8 | -4.2 | 0.9 | -26.2 | 0.2 | 5.2 | x
Cc1cc(C)n(-c2ccc(NC(=O)C3CCCCN3Cc3cccc4c3OCO4)cc2)n1 (centres undefined) | 10.4 | x | x | -33.4 | x | x | x
COc1ccc2nc(C)cc(SCC(=O)NNC(=O)COc3ccccc3)c2c1 | -0.1 | -3.9 | 1.2 | -6.4 | x | 2.0 | x
CCn1cc(CN2CCCC(C(=O)c3ccc(-c4ccccc4)cc3)C2)cn1 (centres undefined) | -0.7 | 2.1 | 5.0 | -22.0 | 0.9 | 2.3 | x
CC(C)(C)C(=O)NC(=S)NNC(=O)c1ccc(-c2ccccc2)cc1 | 39.7* | 37.2* | 35.7* | 56.6 | -3.4 | 5.0 | 47.4*
Cc1c(Cc2ccc3c(c2)OCO3)sc(NC(=O)c2ccccc2)c1C(N)=O | 0.9 | -4.4 | -0.6 | 15.2 | -0.4 | 5.5 | x
COc1ccc(NC(=O)N2c3ccccc3C(C)=CC2(C)C)cc1 | 3.1 | 4.2 | 5.3 | -41.9 | -0.8 | 5.4 | x
Cc1cc(C)cc(NC(=O)c2ccc([N+](=O)[O-])o2)c1 | 102.8* | 95.2* | 58.6* | 9.3 | 3.7 | 2.9 | 24.2*
Cc1onc(-c2ccccc2Cl)c1C(=O)NC(=S)Nc1ccc(C(C)C)cc1 | 22.3* | 57.7* | 62.7* | -4.5 | -1.3 | x | -9.9
COc1ccccc1Nc1nc(N)nc(CCl)n1 | 0.2 | -1.5 | 2.4 | -24.5 | -1.2 | x | x
Cc1cc(C)cc(NC(=O)CCn2c(=O)c3cccn3c3ccccc32)c1 | 40.5* | x | x | 30.5 | x | x | 37.0*
CCOC(=O)C1CCN(C(=O)c2cc3cc(Br)ccc3oc2=O)CC1 | 5.4 | 1.8 | 2.9 | 0.6 | -4.0 | 5.5 | x

Bioassay records from PubChem.
